For experiment [1], the target named is 72 kDa type IV collagenase (Homo sapiens, UniProt P08253). Nature of the experiment: Inhibition of human recombinant MMP2 after 30 mins. A digest of the protocol: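 Enzyme (1.16 U) preincubated 30 min at 37 °C with fragment in 50 mM HEPES, 10 mM CaCl2, 0.05% Brij-35, pH 7.5. Fluorogenic Mca peptide substrate (4 μM final) then added. Rate of fluorescence increase compared with no-inhibitor control (100%). Single-point 25 μM final for the 8-hydroxyquinoline sublibrary. IC50 fitted to dose-response curves from serial dilutions of DMSO stocks.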
72 kDa type IV collagenase, sequence (P08253 whole entry, the tested form may be a part): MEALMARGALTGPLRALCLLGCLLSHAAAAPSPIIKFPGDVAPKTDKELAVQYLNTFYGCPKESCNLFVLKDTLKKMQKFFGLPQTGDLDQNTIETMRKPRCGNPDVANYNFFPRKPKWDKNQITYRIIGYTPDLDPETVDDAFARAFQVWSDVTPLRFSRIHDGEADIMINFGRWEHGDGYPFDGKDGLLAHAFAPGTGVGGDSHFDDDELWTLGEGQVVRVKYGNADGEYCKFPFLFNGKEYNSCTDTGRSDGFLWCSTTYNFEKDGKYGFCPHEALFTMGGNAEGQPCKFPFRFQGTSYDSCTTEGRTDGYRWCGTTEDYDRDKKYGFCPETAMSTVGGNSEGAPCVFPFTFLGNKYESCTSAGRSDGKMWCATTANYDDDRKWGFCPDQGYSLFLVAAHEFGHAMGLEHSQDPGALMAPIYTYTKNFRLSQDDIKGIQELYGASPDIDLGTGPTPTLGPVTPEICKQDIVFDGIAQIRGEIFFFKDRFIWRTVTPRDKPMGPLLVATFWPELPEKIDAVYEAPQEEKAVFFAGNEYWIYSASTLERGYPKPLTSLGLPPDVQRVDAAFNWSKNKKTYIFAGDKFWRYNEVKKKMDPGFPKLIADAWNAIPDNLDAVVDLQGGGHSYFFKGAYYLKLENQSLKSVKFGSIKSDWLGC

Experiment [2] concerns the target T1, Interstitial collagenase (Homo sapiens) (UniProt P03956).
T1 sequence (whole entry): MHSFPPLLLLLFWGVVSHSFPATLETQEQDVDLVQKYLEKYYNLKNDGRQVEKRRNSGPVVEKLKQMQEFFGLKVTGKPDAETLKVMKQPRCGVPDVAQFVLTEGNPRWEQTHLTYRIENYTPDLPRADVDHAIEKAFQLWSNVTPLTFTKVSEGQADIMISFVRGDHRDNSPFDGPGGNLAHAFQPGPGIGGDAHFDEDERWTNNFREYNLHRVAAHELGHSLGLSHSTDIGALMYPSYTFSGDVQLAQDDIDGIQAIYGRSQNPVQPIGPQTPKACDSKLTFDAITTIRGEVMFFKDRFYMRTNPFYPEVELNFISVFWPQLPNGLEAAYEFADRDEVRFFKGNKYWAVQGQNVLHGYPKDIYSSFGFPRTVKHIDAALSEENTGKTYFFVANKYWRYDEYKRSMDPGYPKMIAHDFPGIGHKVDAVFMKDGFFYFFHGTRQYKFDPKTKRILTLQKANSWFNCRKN
Conditions: at 1 mM.

For experiment [3], the target named is T2, Nitric oxide synthase, inducible (Mus musculus) (UniProt P29477).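 Note: recombinant enzyme, activity read out colorimetrically after 40 min.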
T2 sequence (whole entry): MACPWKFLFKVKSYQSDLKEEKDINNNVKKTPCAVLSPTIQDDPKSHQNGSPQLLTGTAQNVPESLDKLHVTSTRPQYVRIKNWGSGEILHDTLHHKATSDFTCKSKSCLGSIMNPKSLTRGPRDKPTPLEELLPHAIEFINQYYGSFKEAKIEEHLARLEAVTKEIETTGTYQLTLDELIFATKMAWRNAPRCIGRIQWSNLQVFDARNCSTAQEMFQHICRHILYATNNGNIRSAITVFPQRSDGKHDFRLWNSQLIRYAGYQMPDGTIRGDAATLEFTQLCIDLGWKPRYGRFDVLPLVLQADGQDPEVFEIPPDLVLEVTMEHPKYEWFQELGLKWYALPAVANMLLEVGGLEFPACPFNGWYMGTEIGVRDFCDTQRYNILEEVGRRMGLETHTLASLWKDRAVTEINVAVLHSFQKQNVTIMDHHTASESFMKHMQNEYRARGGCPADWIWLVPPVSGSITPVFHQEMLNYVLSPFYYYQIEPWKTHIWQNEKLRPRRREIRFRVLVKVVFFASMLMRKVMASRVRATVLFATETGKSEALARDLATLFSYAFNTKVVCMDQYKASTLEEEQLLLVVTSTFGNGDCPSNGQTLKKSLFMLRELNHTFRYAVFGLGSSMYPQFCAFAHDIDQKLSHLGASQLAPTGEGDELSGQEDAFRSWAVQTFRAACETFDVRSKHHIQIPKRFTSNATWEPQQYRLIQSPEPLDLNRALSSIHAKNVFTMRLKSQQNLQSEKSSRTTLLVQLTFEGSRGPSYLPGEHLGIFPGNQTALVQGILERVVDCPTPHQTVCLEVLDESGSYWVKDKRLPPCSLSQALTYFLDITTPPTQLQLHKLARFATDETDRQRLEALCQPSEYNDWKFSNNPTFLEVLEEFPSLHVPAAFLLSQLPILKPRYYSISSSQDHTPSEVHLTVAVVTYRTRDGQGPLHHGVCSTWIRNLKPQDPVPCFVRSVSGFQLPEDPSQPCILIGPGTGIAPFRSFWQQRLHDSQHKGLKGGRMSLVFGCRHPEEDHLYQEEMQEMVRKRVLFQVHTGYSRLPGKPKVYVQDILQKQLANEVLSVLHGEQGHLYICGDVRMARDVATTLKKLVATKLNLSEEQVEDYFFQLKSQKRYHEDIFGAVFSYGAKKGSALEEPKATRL
Conditions: at 1 mM.

The target in experiment [4] is Stromelysin-1 (Homo sapiens) (UniProt P08254). As to conditions: at 1 mM.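 Note: recombinant enzyme, inhibition read after a 30 min incubation.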
Stromelysin-1 (Homo sapiens), sequence (P08254 100-477 limits assumed): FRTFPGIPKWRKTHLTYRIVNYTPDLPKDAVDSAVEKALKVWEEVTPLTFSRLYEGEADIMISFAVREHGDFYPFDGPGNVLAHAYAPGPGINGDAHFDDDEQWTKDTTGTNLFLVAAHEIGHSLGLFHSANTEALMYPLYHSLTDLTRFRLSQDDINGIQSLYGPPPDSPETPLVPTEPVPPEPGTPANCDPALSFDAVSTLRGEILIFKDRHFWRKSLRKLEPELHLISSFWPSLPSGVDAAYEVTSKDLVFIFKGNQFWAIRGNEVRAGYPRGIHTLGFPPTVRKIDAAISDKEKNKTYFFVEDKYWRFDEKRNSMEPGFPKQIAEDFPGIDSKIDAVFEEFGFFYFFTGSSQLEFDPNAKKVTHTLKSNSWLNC
Experiment [5] has as its target Neutrophil collagenase (Homo sapiens) (UniProt P22894). As to conditions: at 1 mM.

Neutrophil collagenase (Homo sapiens), sequence (P22894 101-467 limits assumed): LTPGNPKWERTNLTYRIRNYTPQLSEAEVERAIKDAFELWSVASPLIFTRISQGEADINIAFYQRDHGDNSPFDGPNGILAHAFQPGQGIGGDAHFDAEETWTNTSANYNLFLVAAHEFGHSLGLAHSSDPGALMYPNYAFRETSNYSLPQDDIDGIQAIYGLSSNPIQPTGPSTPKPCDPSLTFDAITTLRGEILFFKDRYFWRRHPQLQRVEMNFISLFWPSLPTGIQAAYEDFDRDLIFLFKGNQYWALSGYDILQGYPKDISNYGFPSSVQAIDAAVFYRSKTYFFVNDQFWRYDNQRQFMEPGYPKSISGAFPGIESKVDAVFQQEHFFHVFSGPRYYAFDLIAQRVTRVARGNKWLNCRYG

As to `O=c1cccccc1O` [TROPOLONE], the IC50 (in general, the concentration that inhibits the measured activity by half) in experiment [1] worked out at 146 µM. Further, the inhibition (usually the relative decrease from the control value, in per cent) came to 100% in experiment [2], 9% in experiment [3], 95% in experiment [4] and 100% in experiment [5].

In the case of `c1ccc(CNCc2ccccn2)nc1`, the inhibition was 73% in experiment [2], -2% in experiment [3], 93% in experiment [4] and 100% in experiment [5].

Consider `O=C(O)c1ccc(C(=O)O)nc1`, for which the inhibition in experiment [2] is 0%; in experiment [3], -4%; in experiment [4] it was 91%; in experiment [5], -1%.

Take `Cc1ccc(O)c(C(=O)O)c1`: the inhibition in experiment [2] was 28%; in experiment [3], 21%; in experiment [4] it was 76%; in experiment [5], 26%.

In the case of `CCn1ccc(=O)c(O)c1C`, the inhibition in experiment [2] was 19%; in experiment [3] it was -9%; in experiment [4], -8%; in experiment [5], 29%.

With `Cn1cccc(O)c1=O`, the inhibition in experiment [2] was 17%; in experiment [3] it was -5%; in experiment [4], -3%; in experiment [5], 13%.

Consider `O=C(O)c1ccc(F)cc1O`, for which the inhibition in experiment [2] was 14%; in experiment [3], 1%; in experiment [4] it was -2%; in experiment [5] it was 4%.

Turning to `C1CNCCNCCN1`, the inhibition in experiment [2] came to 105%; in experiment [3] it was 0%; in experiment [4] it was 48%; in experiment [5] it was 104%.

Consider `Cc1ccc(S(N)(=O)=O)cc1`, for which the inhibition in experiment [2] was 11%; in experiment [3], -5%; in experiment [4], -5%; in experiment [5] it was 9%.

Regarding `O=C(O)c1ccccc1O`, the inhibition is -1% in experiment [2], 13% in experiment [3], -2% in experiment [4] and 14% in experiment [5].

For `Cc1nc(O)nc(O)c1C`, the inhibition in experiment [2] is 11%; in experiment [3], 46%; in experiment [4], 10%; in experiment [5], 2%.

`Cc1cccc(C(=O)O)c1O`: the inhibition in experiment [2] was 10%; in experiment [3], 13%; in experiment [4], 13%; in experiment [5], 18%.

Regarding `O=C(O)c1nccc2ccccc12`, the inhibition in experiment [2] was 32%; in experiment [3], 13%; in experiment [4], 67%; in experiment [5] it was 13%.

For the molecule `O=c1cc(CCl)occ1O`, the inhibition in experiment [2] amounted to 67%; in experiment [3], 63%; in experiment [4] it was 68%; in experiment [5] it was 59%.

For the molecule `O=C(O)c1cc(F)ccc1O`, the inhibition in experiment [2] is -7%; in experiment [3] it was 1%; in experiment [4], -2%; in experiment [5], -1%.

As to `Cc1cc(O)nc(O)n1`, the inhibition in experiment [2] came out at 13%; in experiment [3], 8%; in experiment [4] it was 7%; in experiment [5], 11%.

Turning to `O=C(O)c1cccc(O)c1O`, the inhibition in experiment [2] is 17%; in experiment [3], 2%; in experiment [4], -1%; in experiment [5] it was 10%.

For the molecule `Cc1cc(=O)c(O)co1`, the inhibition is 37% in experiment [2], -3% in experiment [3], 29% in experiment [4] and 31% in experiment [5].

In the case of `Nc1ccc(C(=O)O)c(O)c1`, the inhibition in experiment [2] was -7%; in experiment [3] it was 8%; in experiment [4], 4%; in experiment [5], 8%.

For `O=c1occcc1O`, the inhibition came out at 74% in experiment [2], 42% in experiment [3], 72% in experiment [4] and 68% in experiment [5].

As for `Cc1occ(O)c(=O)c1C(=O)O`, the inhibition was determined as 60% in experiment [2], 17% in experiment [3], 80% in experiment [4] and 55% in experiment [5].

For `[O-][n+]1cccc2cccc(O)c21`, the inhibition was determined as 70% in experiment [2], 28% in experiment [3], 81% in experiment [4] and 64% in experiment [5].

For `Nc1[nH]cnc2ncnc1-2`, the inhibition in experiment [2] stood at 17%; in experiment [3], 6%; in experiment [4], 10%; in experiment [5], 9%.

With `Oc1ncccn1`, the inhibition in experiment [2] came to 100%; in experiment [3], 6%; in experiment [4], 49%; in experiment [5], 100%.

Turning to `Cc1cc(=O)c(O)c(CCl)o1`, the inhibition was found to be 53% in experiment [2], 6% in experiment [3], 59% in experiment [4] and 47% in experiment [5].

Turning to `O=C(O)c1cccc(Br)n1`, the inhibition in experiment [2] turned out to be 11%; in experiment [3], 17%; in experiment [4], 18%; in experiment [5], 1%.

Take `CCCCc1ccc(C(=O)O)nc1`: the inhibition in experiment [2] came to 58%; in experiment [3], 10%; in experiment [4], 80%; in experiment [5], 47%.

Consider `CC(=O)C(C)C(C)=O`, for which the inhibition was 10% in experiment [2], 7% in experiment [3], -1% in experiment [4] and 3% in experiment [5].

With `CC(=O)C1CCCC1=O` (stereo not given), the inhibition in experiment [2] amounted to 38%; in experiment [3], 29%; in experiment [4] it was 4%; in experiment [5] it was 37%.

Take `Nc1cc(=O)nc(N)[nH]1`: the inhibition in experiment [2] is 3%; in experiment [3] it was 7%; in experiment [4], 14%; in experiment [5] it was 4%.

In the case of `O=C(O)c1cccc(C(=O)O)n1`, the inhibition is 7% in experiment [2], 20% in experiment [3], 54% in experiment [4] and 17% in experiment [5].

As for `O=c1ccocc1O`, the inhibition in experiment [2] was determined as 48%; in experiment [3] it was 22%; in experiment [4], 35%; in experiment [5], 43%.

As for `O=C(O)c1ncccc1O`, the inhibition came to 55% in experiment [2], 46% in experiment [3], 56% in experiment [4] and 56% in experiment [5].

As to `O=C(O)c1ccccn1`, the inhibition in experiment [2] is 3%; in experiment [3], 6%; in experiment [4] it was 99%; in experiment [5], 30%.

As for `O=C(O)c1cccc[n+]1[O-]`, the inhibition in experiment [2] is 10%; in experiment [3] it was -1%; in experiment [4] it was 18%; in experiment [5], 21%.

Take `Cc1cc(O)nc(C)n1`: the inhibition in experiment [2] stood at 10%; in experiment [3], 8%; in experiment [4] it was 6%; in experiment [5], 11%.

For the origin of these results see ChEMBL document CHEMBL1649420, “Identifying chelators for metalloprotein inhibitors using a fragment-based approach” (J Med Chem, 2011).
